Our source for the IC50 values is BindingDB's records for doi:10.1016/j.bmc.2011.08.039 (Ludwig-Maximilians-University Munich, 2011).

Experiment [1] deals with T1, Sodium- and chloride-dependent GABA transporter 3 (Mus musculus, UniProt P31650).
T1 sequence (P31650 whole entry): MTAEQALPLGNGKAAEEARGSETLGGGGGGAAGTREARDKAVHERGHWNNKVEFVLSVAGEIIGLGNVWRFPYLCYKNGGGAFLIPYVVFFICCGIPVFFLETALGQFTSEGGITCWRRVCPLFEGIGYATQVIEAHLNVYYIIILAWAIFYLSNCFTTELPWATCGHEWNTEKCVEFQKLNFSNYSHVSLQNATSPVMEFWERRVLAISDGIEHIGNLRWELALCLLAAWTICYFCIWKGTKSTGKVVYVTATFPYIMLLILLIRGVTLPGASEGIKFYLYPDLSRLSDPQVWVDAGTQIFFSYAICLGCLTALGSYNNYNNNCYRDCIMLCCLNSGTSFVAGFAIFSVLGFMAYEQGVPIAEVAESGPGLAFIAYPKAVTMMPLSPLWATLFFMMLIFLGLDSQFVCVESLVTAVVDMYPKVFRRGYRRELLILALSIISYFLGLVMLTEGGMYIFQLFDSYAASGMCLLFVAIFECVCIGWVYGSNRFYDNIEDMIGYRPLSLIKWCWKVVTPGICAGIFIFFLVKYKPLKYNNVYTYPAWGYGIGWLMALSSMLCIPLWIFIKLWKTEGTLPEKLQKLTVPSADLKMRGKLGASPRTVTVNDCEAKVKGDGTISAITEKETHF
The experiment can be described thus: Inhibition of mouse GAT3-mediated [3H]GABA uptake expressed in human HEK cells. The procedure, abridged: (§1)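 Specific [3H]GABA uptake was measured at the murine transporter subtype, and results are given as pIC50 ± SEM from three independent experiments, each run in triplicate.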

The target in experiment [2] is T2, Sodium- and chloride-dependent GABA transporter 2 (Mus musculus, UniProt P31649).
T2 sequence (P31649 whole entry): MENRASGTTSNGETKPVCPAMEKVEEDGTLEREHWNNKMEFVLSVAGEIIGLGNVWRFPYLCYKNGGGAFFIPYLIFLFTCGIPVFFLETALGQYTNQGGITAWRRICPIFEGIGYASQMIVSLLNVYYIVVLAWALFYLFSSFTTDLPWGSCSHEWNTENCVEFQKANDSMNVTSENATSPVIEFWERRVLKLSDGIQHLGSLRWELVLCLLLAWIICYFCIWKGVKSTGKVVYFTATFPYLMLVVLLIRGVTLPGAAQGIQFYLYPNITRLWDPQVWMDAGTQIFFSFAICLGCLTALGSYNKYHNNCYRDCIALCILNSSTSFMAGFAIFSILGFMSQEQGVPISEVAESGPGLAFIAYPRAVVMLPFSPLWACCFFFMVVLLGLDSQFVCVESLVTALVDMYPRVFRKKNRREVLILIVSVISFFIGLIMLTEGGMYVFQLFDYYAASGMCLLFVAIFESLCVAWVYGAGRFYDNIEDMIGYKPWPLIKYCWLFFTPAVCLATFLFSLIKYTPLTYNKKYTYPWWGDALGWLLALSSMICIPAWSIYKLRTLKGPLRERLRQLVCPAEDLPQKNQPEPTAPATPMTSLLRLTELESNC
The experiment is described as follows: Inhibition of mouse GAT2-mediated [3H]GABA uptake expressed in human HEK cells. An outline of the steps:
as §1

Experiment [3] can be described thus: Inhibition of mouse GAT2-mediated [3H]GABA uptake expressed in BHK cells.
Experiment [4] can be described thus: Inhibition of mouse GAT3-mediated [3H]GABA uptake expressed in BHK cells.

SMILES strings stand for the structures.

In the case of `CC(C)(C)CC(C)(C)n1nnnc1CNC(c1ccccc1)c1ccccc1`, in experiment [1], the IC50 (as a rule, the concentration that gives 50% inhibition) was determined as 60.3 µM.

With `C(CCNCc1nnnn1C1CCCCC1)=C(c1ccccc1)c1ccccc1`, the IC50 in experiment [1] stood at 21.4 µM.

In experiment [1], `c1ccc(Cn2nnnc2CNCC(c2ccccc2)c2ccccc2)cc1` registered an IC50 of 44.7 µM.

For `CC(C)(C)CC(C)(C)n1nnnc1CNCCC=C(c1ccccc1)c1ccccc1`, it took 12.3 µM to reach half-maximal inhibition in experiment [1] (IC50).

With `CC(C)(C)CC(C)(C)n1nnnc1CNCC=C(c1ccccc1)c1ccccc1`, the IC50 in experiment [2] is 10.2 µM; in experiment [1] it was 22.9 µM.

Molecule `CC(C)(C)CC(C)(C)n1nnnc1CNCCC(c1ccccc1)c1ccccc1` yielded an IC50 in experiment [1] of 8.13 µM. This counts as single-digit micromolar.

Turning to `c1ccc(C(CCCNCc2nnnn2C2CCCCC2)c2ccccc2)cc1`, the IC50 was 21.9 µM in experiment [2] and 17.4 µM in experiment [1].

Consider `c1ccc(C(NCc2nnnn2C2CCCCC2)c2ccccc2)cc1`, for which, in experiment [1], the IC50 worked out at 24.5 µM.

As for `C(CNCc1nnnn1C1CCCCC1)=C(c1ccccc1)c1ccccc1`, the IC50 in experiment [2] was 24.5 µM; in experiment [1], 18.2 µM.

`CC(C)(C)CC(C)(C)n1nnnc1CNCCCC(c1ccccc1)c1ccccc1`: the values for the IC50 in experiment [2] and in experiment [1] were 16.6 µM and 12.9 µM, respectively.

Turning to `C(CNCc1nnnn1Cc1ccccc1)=C(c1ccccc1)c1ccccc1`, the IC50 in experiment [2] came to 24.5 µM; in experiment [1] it was 34.7 µM.

With `c1ccc(Cn2nnnc2CNCCCC(c2ccccc2)c2ccccc2)cc1`, the IC50 in experiment [2] amounted to 15.5 µM; in experiment [1], 40.7 µM.

On to `COc1ccccc1C1(O)CCN(CCCn2c3ccccc3c3ccccc32)CC1`, for which the IC50 in experiment [2] was found to be 8.13 µM; in experiment [1], 11.7 µM; in experiment [3], 1.41 µM; in experiment [4], 40.7 µM.

`c1ccc(Cn2nnnc2CNC(c2ccccc2)c2ccccc2)cc1`: the midpoint of inhibition in experiment [1], the IC50, lay at 16.2 µM.
